Screening results as filed in PubChem BioAssay.
VIM-2 inhibitor: blocks Pseudomonas aeruginosa VIM-2 metallo-beta-lactamase; actives 0.89% (n = 290,000); purified VIM-2, nitrocefin hydrolysis, epi-absorbance fluorescence; inhibition, % at 5.6 µM;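 active = inhibition above the mean of all tested compounds plus 3 SD, cutoff set per screening run, cut at about 7.5% in these data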;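 also: red hydrolysis product quenches plate fluorescence so inhibitors raise well fluorescence; 0% = enzyme with DMSO and 100% = DMSO without enzyme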
PvdQ acylase: P. aeruginosa PvdQ acylase inhibition; purified PvdQ acylase, fluorescence plate reader; inhibition, % at 10 µM; actives 0.063% (n = 340,000); AID 488965; in the data active = inhibition above about 30%, passing the limit was not always enough;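 also: 0% = vehicle neutral wells and 100% = reference inhibitor wells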
HKDC1 inhibitor: HKDC1 (human) hexokinase inhibition. recombinant HKDC1, G6PDH/diaphorase resazurin coupled fluorescence. inhibition, % at 20 µM. actives 0.16% (n = 340,000). Q2TB90. AID 493160;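 active = inhibition above about 35% when tested at 20 µM, limit read from the data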;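 also: plate controls were DMSO wells with enzyme for no effect and DMSO wells lacking enzyme for full effect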
Target sequence (Q2TB90 whole entry, looked up): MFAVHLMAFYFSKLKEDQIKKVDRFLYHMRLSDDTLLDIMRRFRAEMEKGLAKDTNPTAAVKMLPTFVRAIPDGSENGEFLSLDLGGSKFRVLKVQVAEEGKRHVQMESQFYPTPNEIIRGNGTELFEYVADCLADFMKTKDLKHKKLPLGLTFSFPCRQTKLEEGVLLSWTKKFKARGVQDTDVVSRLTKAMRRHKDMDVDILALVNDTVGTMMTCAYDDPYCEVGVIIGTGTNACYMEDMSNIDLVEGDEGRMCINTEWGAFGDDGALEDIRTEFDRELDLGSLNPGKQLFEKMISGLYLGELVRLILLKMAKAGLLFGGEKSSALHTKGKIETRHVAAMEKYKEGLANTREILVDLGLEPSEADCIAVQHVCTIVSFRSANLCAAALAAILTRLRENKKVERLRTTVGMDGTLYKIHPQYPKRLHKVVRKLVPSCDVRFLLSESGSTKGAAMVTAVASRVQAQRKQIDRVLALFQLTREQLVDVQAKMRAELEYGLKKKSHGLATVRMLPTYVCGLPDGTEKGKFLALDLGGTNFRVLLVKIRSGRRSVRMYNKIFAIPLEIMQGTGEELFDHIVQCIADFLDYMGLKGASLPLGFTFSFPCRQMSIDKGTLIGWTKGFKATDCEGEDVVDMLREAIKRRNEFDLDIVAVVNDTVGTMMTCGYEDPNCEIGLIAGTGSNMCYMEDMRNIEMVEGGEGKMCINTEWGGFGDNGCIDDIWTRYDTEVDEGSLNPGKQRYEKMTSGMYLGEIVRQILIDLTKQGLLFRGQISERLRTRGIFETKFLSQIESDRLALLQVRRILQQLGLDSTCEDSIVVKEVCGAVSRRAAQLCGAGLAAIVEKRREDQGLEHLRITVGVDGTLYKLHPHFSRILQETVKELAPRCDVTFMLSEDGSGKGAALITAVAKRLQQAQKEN
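Incubation: 90 min at room temperature in dark / Material: recombinant HKDC1 (HK5) hexokinase enzyme, produced in-house / Quantity: enzyme 5 µg/mL final / Compound: one dose of 20 µM, 1% DMSO / Reagent: glucose and ATP substrates / Buffer or medium: Tris pH 8.0 buffer with MgCl2, Tween-20, BSA, BME / Technique: resorufin fluorescence at 613 nm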
IMP-1 inh-1: blocks Pseudomonas aeruginosa IMP-1 metallo-beta-lactamase | purified IMP-1, nitrocefin hydrolysis, epi-absorbance fluorescence | inhibition, % at 5.6 µM | actives 0.45% (n = 290,000);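 active = inhibition above the mean plus 3 SD of all compounds in the same screening run, cut at about 4.5% in these data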;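 also: 0% = IMP-1 with DMSO and 100% = DMSO wells lacking enzyme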
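System: purified IMP-1; amount: IMP-1 0.2 nM before substrate addition; compound: single dose, 5.6 µM; times: 25 °C, 15 min preincubation, 25 min reaction; signal: Epi-absorbance via hydrolysed-nitrocefin quenching of white-plate fluorescence, 480/530 nm, EDTA stop; benchmarks: DMSO with and without IMP-1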
ATG4B inhibitor: ATG4B (human) cysteine protease inhibition. actives 0.51% (n = 340,000). inhibition, % at 8.33 µM. ATG4B cleavage of LC3-PLA2, NBD-HPC fluorescence, 1 h. AID 504462. Q9Y4P1; in the data active = inhibition above about 40%
MIN6 prolif: MIN6 beta-cell proliferation induction; MIN6 cells proliferation, ATPlite luminescence, 48 h; cells starved in 0.2% serum; 100% = growth in 10% serum; proliferation, % at 10 µM; actives 0.29% (n = 330,000);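 active = compounds whose signal lies at least 3.5 SD above the mean of all wells on their plate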;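 also: 0% = DMSO-treated cells in low-serum medium and 100% = 10% serum control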
IMP-1 inh-2: IMP-1 inhibition, counter-screen for VIM-2 inhibitors; purified IMP-1, nitrocefin hydrolysis, epi-absorbance fluorescence; shares compounds with VIM-2 inhibitor; inhibition, % at 5.6 µM; AID 1856; 1,300 tested, under 10 active; call rule not given here;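 also: 0% = enzyme with vehicle and 100% = vehicle without enzyme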
VIM-2 FRET inh: counter-screen for VIM-2 inhibitors: epi-absorbance artifacts via FRET | inhibition, % at 5.6 µM | purified VIM-2, CCF2 FRET substrate hydrolysis | actives 23% (n = 1,300) | shares compounds with VIM-2 inhibitor;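 active = inhibition above the mean of all tested compounds plus 3 SD, cut at about 19% in these data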;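 also: 0% = VIM-2 plus DMSO and 100% = no enzyme wells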
TEM-1 counter: selectivity counter-screen for VIM-2 inhibitors: E. coli TEM-1 inhibitors. shares compounds with VIM-2 inhibitor. Purified TEM-1, nitrocefin hydrolysis, epi-absorbance fluorescence. inhibition, % at 5.6 µM. actives 3% (n = 1,300). AID 1866;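 active = inhibition above that campaign's mean inhibition plus 3 SD, cut at about 0.46% in these data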;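 also: 0% = TEM-1 with DMSO and 100% = TEM-1 with 100 µM potassium clavulanate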
VIM-2 confirm 2: confirmation of P. aeruginosa VIM-2 metallo-beta-lactamase inhibitors; shares compounds with VIM-2 inhibitor; AID 2187; purified VIM-2, nitrocefin hydrolysis, epi-absorbance; inhibition, % at 5.6 µM; actives 96% (n = 1,300);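 active = inhibition of the VIM-2 beta-lactamase enzyme above about 11% from the earlier first-round screen, limit read from the data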;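 also: 0% = VIM-2 with DMSO and 100% = buffer wells without enzyme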
Active calls of the source: *. The list is not random: actives were taken first. Their share in the collection is about 2%.

`Cc1cccn2c(=O)c3cc(C(=O)N4CCCC(C)C4)sc3nc12` (stereo not drawn) gave VIM-2 inhibitor 15*, PvdQ acylase -15, HKDC1 inhibitor 1, IMP-1 inh-1 -4, ATG4B inhibitor -10, MIN6 prolif 0, IMP-1 inh-2 -3, VIM-2 FRET inh -2, TEM-1 counter -7 and VIM-2 confirm 2 21*.
`O=C(CSc1nnc(CCCN2C(=O)c3cccc4cccc(c34)C2=O)n1-c1ccccc1)NCCCO` gave VIM-2 inhibitor 2, PvdQ acylase -20, HKDC1 inhibitor 29, IMP-1 inh-1 -1, ATG4B inhibitor -11 and MIN6 prolif 0.
For COc1ccccc1Oc1coc2cc(O)ccc2c1=O the results were VIM-2 inhibitor -1, PvdQ acylase 10, HKDC1 inhibitor 4, IMP-1 inh-1 -2, ATG4B inhibitor 3 and MIN6 prolif 1.
`Cc1cc(OCC(=O)NCCCn2ccnc2)c2c(C)cc(=O)oc2c1` gave VIM-2 inhibitor 28*, PvdQ acylase -12, HKDC1 inhibitor -7, IMP-1 inh-1 -2, ATG4B inhibitor 1, MIN6 prolif -1, IMP-1 inh-2 -4, VIM-2 FRET inh -3, TEM-1 counter -5 and VIM-2 confirm 2 36*.
Cc1ccc(-c2n[nH]c(=S)n2/N=C/c2ccc(C(=O)O)cc2)cc1 was read as VIM-2 inhibitor 18*, PvdQ acylase -10, HKDC1 inhibitor 0, IMP-1 inh-1 -4, ATG4B inhibitor -4, MIN6 prolif -3, IMP-1 inh-2 -4, VIM-2 FRET inh 35*, TEM-1 counter -7 and VIM-2 confirm 2 23*.
Screening O=C(Nc1ccccc1C(F)(F)F)N1CCN(c2ccc3nnc(-c4ccc(F)cc4)n3n2)CC1 returned VIM-2 inhibitor 12*, PvdQ acylase -5, HKDC1 inhibitor -8, IMP-1 inh-1 -2, ATG4B inhibitor 27, MIN6 prolif -3, IMP-1 inh-2 -3, VIM-2 FRET inh -2, TEM-1 counter -8 and VIM-2 confirm 2 6.
Nc1ncncc1-c1ccc2ccccc2c1 was read as VIM-2 inhibitor 1, PvdQ acylase -10, HKDC1 inhibitor -8, IMP-1 inh-1 -2, ATG4B inhibitor 0 and MIN6 prolif 3.
Screening CSc1ccccc1OCc1cc(C(=O)N(Cc2nccn2C)C(C)C)no1 returned VIM-2 inhibitor -2, PvdQ acylase -15, HKDC1 inhibitor -4, IMP-1 inh-1 -4, ATG4B inhibitor -5 and MIN6 prolif 2.
Screening Cc1nc2cc(-c3ccc(Cl)cc3)nn2c(NCCN(C)C)c1C returned VIM-2 inhibitor 19*, PvdQ acylase 0, HKDC1 inhibitor -1, IMP-1 inh-1 -3, ATG4B inhibitor -2, MIN6 prolif -6, IMP-1 inh-2 -2, VIM-2 FRET inh -3, TEM-1 counter -7 and VIM-2 confirm 2 44*.
CC1CC(C)CN(c2ccc([N+](=O)[O-])cc2-c2nn[nH]n2)C1 (stereo not drawn) was read as VIM-2 inhibitor 33*, PvdQ acylase 14, HKDC1 inhibitor -9, IMP-1 inh-1 -4, ATG4B inhibitor -3, MIN6 prolif 0, IMP-1 inh-2 -1, VIM-2 FRET inh 61*, TEM-1 counter 2.3* and VIM-2 confirm 2 45*.
